Bioassay records deposited in PubChem BioAssay by several laboratories.
This is one part of a sample in which hits are shown more often than they occur.
697 NFkB inh: lowers PMA/ionomycin-induced NF-kB signal in 697 B cells | 697 B-cell NF-kB luciferase reporter, 16 h | inhibition, % at 4 µM | actives 0.33% (n = 330,000) | AID 435022; in the data active = inhibition above about 35%
Jurkat NFkB inh: inhibitors of the PMA/ionomycin-induced NF-kB reporter in Jurkat cells | AID 435003 | inhibition, % at 4 µM | actives 0.53% (n = 330,000) | PMA/ionomycin-induced NF-kB luciferase reporter, luminescence; in the data active = inhibition above about 50%
UPR XBP1 act: activators of adaptive arm of unfolded protein response (XBP1); CHO-XBP1 luciferase reporter, IRE1-XBP1 UPR activation, luminescence; percent of tunicamycin response, DMSO as zero; activation, % at 20 µM; actives 0.33% (n = 330,000);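 active = versus positive control, 20 µM dose yields 30% or more activation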;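 also: 100% = tunicamycin at 10 µg/mL and 0% = DMSO only wells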
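Material: CHO cell line with stable XBP1 luciferase reporter; schedule: 16-18 h cell attachment at 37 °C, then 6 h compound exposure; signal: glow luminescence from Steady-Glo reagent; medium: serum-containing F12 medium, 10% FBS; benchmarks: tunicamycin 10 µg/mL and vehicle-only wells; read-out: percent activation relative to tunicamycin reference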
CHOP inhibitor: blocks CHOP induction under ER stress; inhibition, % at 10 µM; CHO-K1 CHOP-promoter luciferase, tunicamycin-induced, 15-18 h; actives 3.8% (n = 220,000); AID 2732;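 active = compounds that reduced the stress-induced luciferase reporter signal by more than about 70% of percent inhibition, limit read from the data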;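 also: 0% = tunicamycin plus vehicle and 100% = wells without tunicamycin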
CHOP UPR activ: apoptotic UPR (CHOP) activation | CHO-CHOP luciferase reporter, luminescence; percent of tunicamycin response over DMSO baseline | activation, % at 10 µM | actives 0.34% (n = 330,000);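 active = at 10 µM dose, activation of 40% or more, normalized to positive control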;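 also: 100% = tunicamycin at 10 µg/mL and 0% = DMSO alone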
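Assay system: CHO-CHOP cells, stable luciferase reporter of PERK-eIF2a-CHOP signalling / Buffer or medium: F12 plus 10% serum / Compound dosing: one dose, 10 µM in 0.5% DMSO / Times: 6 h compound treatment, 37 °C / Technique: luciferase luminescence / Read-out: % reporter activation, DMSO baseline versus tunicamycin full activation / Benchmarks: tunicamycin and DMSO controls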
CHOP confirm: confirmation of CHOP induction inhibitors; shares compounds with CHOP inhibitor; CHO-CHOP promoter luciferase reporter, tunicamycin-induced, luminescence; inhibition, % at 10 µM; actives 45% (n = 2,100);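 active = mean of three repeat readings of reporter signal inhibition above a set limit, cut at about 70% in these data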;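 also: 0% = tunicamycin plus vehicle and 100% = wells lacking tunicamycin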
Jurkat NFkB conf: inhibitors of the PMA/ionomycin-induced NF-kB reporter in Jurkat cells, retest | shares compounds with Jurkat NFkB inh | Jurkat NF-kB luciferase, 16 h | inhibition, % at 4 µM | actives 27% (n = 2,700) | AID 435020;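 active = inhibition reaching about 45% at 4 µM in either replicate, limit read from the data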;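 also: plate controls were PMA/ionomycin stimulated DMSO wells for no effect and unstimulated DMSO wells for full effect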
CHOP UPR conf: apoptotic UPR (CHOP) activation, confirmed; shares compounds with CHOP UPR activ; CHO-CHOP cells, CHOP-luciferase reporter luminescence; percent of tunicamycin response, DMSO as zero; actives 64% (n = 1,000); activation, % at 10 µM; in the data active = activation above about 33%;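 also: 0% = DMSO wells and 100% = tunicamycin 10 µg/mL wells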
* marks the source's active call; other numbers are inactive results; nt = no result shown.

SMILES	697 NFkB inh	Jurkat NFkB inh	UPR XBP1 act	CHOP inhibitor	CHOP UPR activ	Jurkat NFkB conf	others
Cn1cccc1/C=C1\C(=O)NC(=O)N(CCC2=CCCCC2)C1=O	nt	nt	nt	49	nt	nt
CCOc1ccc(N=Cc2c(O)n(-c3cc(C)cc(C)c3)c(=O)[nH]c2=O)cc1	14	1	-4	49	-1	nt
CCCCCn1c(=O)c(C(=O)Nc2ccccc2Cl)c(O)c2ccccc21	-51	-17	0	nt	9	nt
CC(=O)N1N=C2C3CCN(CC3)C2C1c1ccc(F)cc1 (configuration not stated)	19	-4	-2	3	0	nt
COc1cccc(N2C(=O)/C(=C/c3ccc(C)o3)C(=O)NC2=S)c1	-14	-17	-1	nt	262*	nt	CHOP UPR conf=0
COc1ccc(N2C(=O)/C(=C/c3cccs3)C(=O)NC2=S)cc1	25	7	-7	104*	462*	nt	CHOP confirm=-141;CHOP UPR conf=157*
O=C1NC(=O)N(c2cccc(Cl)c2)C(=O)/C1=C\c1ccc(Sc2nc3ccccc3[nH]2)o1	12	14	-6	4	3	nt
CC1OC1P(=O)(O)O (configuration not stated)	nt	nt	nt	2	nt	nt
CC(C)N1C(=O)/C(=C/C=C/c2ccco2)C(=O)N(Cc2ccco2)C1=O	10	8	8	16	45*	nt	CHOP UPR conf=156*
C=C(CO)CC1CC(O)[C@]2(C)OC3CC4OC5C[C@]6(C)O[C@]7(C)CCC8OC9C[C@]%10(C)OC%11C(C)=CC(=O)OC%11CC%10OC9C[C@@H](C)C8OC7CC6O[C@]5(C)C/C=C\C4OC3CC2O1 (some centres not stated)	19	23	3	41	3	nt
Cc1ccc(/C=C2\C(=O)NC(=S)N(c3ccc(F)cc3)C2=O)s1	-22	-4	-8	103*	393*	nt	CHOP confirm=-158;CHOP UPR conf=17
CCN1/C(=C\C=C\C2=[N+](CC)c3ccccc3C2(C)C)C(C)(C)c2ccccc21	-37	100*	3	103*	46*	80*	CHOP confirm=140*;CHOP UPR conf=24
CCOC(=O)c1c(-n2c(C)cc(C=C3C(=O)NC(=S)NC3=O)c2C)sc2c1CCCC2	10	4	4	107*	185*	nt	CHOP confirm=140*;CHOP UPR conf=-11
O=C(c1ccc(F)c([N+](=O)[O-])c1)N1CC2CC(C1)c1cccc(=O)n1C2 (configuration not stated)	-1	-5	-4	nt	-1	nt
C/C=C(\C)C(=O)N[C@@H](c1ccccc1)[C@@H](O)C(=O)O[C@H]1C[C@@]2(O)[C@@H](OC(=O)c3ccccc3)C3[C@](C)(C(=O)[C@H](O)C(=C1C)C2(C)C)[C@@H](O)C[C@H]1OC[C@@]31OC(C)=O (some centres not stated)	6	70*	2	nt	0	64*
COc1cc2nc(CN3CC=C(c4ccccc4)CC3)[nH]c(=O)c2cc1OC	26	59*	-2	nt	-2	52*
COC(=O)C(Cc1ccc(N(CCCl)CCCl)cc1)N=Cc1ccccc1O (configuration not stated)	-107	51*	-9	nt	-4	46
COc1cc([C@@H]2c3cc4c(cc3[C@@H](OC)[C@H]3COC(=O)[C@H]23)OCO4)cc(OC)c1O	-68	57*	8	-2	0	47*
C#CCN(C)[C@@H](C)Cc1ccccc1	nt	nt	nt	-3	nt	nt
O=C(O)[C@H]1NC[C@H]2C[C@H]21	10	-9	-2	5	-1	nt
